# Results of several laboratories.
# Target: Calcium/calmodulin-dependent protein kinase type II subunit beta (CAMK2B, Homo sapiens, UniProt Q13554)
SMILES,effect on,technique,tested at,remaining binding
Cc1cc(NC(=O)c2cccc(S(F)(F)(F)(F)F)c2)cc(-n2ccn3nc(-c4cccnc4)cc23)c1,cell-free assay,competition with immobilised ligand,1 µM,100%
FC(F)(F)Oc1cccc(-c2cnc3ccc(-c4ccncc4)nn23)c1,cell-free assay,competition with immobilised ligand,5 µM,47%
C=CC(=O)N1CCC(C(=O)NCC(=O)N2CCN(c3nc(-c4cnc(N)nc4C(F)F)nc(N4CCOCC4)n3)CC2)CC1,binding,competition with immobilised ligand,1 µM,100%
CNC(=O)[C@@H]1CC[C@@H](n2c(-c3ccc4cnccc4c3)nc3ccc(C(=O)NCc4cccc(C(N)=O)c4)cc32)C1,binding,competition with immobilised ligand,1 µM,100%
O=C(Nc1c[nH]nc1C(=O)NC1CCNCC1)c1cc(F)cc(F)c1,binding,competition with immobilised ligand,1 µM,100%
FC(F)(F)c1ccc2c(c1)nc(-c1cccnc1)n2C1CC1,cell-free assay,competition with immobilised ligand,1 µM,100%
CN(CCCC(F)(F)F)c1nccc(-c2cnn3ncccc23)n1,binding,,1 µM,100%
Cc1cnc(Nc2ccc(C(=O)N3CCC(N4CCCC4)CC3)cc2)nc1-c1cc2ccccc2s1,binding,competition with immobilised ligand,1 µM,90%
c1cncc(-c2cccc(Nc3nccc(NC4CCCCC4)n3)c2)c1,binding,competition with immobilised ligand,10 µM,94%
Cn1nc(C(=O)NCc2ccc(C(=O)O)cc2)cc1-c1ccc2[nH]ccc2c1,cell-free assay,competition with immobilised ligand,0.1 µM,91%
C[C@H]1CCN(c2nccc(-c3cnn4ncccc34)n2)C1,binding,,1 µM,80%
CN(c1ccnc(CNc2nc(Nc3ccc4c(c3)CC(=O)N4)ncc2C(F)(F)F)n1)S(C)(=O)=O,cell-free assay,competition with immobilised ligand,1 µM,86%
CCN1CCN(Cc2ccc(C(=O)Nc3ccc(C)c(Oc4ccc5c(c4)CC(=O)N5)c3)cc2C(F)(F)F)CC1,binding,competition with immobilised ligand,1 µM,100%
CN(c1nccc(-c2cnn3ncccc23)n1)C1CC1,binding,,1 µM,84%
O=C(NCCCN1CCOCC1)c1ccc(Nc2ncc(Cl)c(-c3ccc(Cl)s3)n2)cc1,binding,competition with immobilised ligand,1 µM,79%
N[C@@H]1CCN(c2nccc(-c3cnn4ncccc34)n2)C1,binding,,1 µM,100%
O=C(O)[C@@H]1[C@@H](Cn2nnc3ccccc3c2=O)CC[C@H]1C(=O)c1ccc(OCCC2CCOCC2)cc1,cell-free assay,competition with immobilised ligand,1 µM,100%
CC1CCCN1c1nccc(-c2cnn3ncccc23)n1 (stereo not drawn),binding,,1 µM,98%
O=C(c1ccc(Nc2nccc(-c3cc4ccccc4s3)n2)cc1)N1CCC(N2CCCC2)CC1,binding,competition with immobilised ligand,1 µM,100%
F[C@@H]1CCN(c2nccc(-c3cnn4ncccc34)n2)C1,binding,,1 µM,100%
C[C@H](NC(=O)c1cnc2n1[C@](C)(Cc1ccc(C#N)cc1)C(=O)N2c1cc(Cl)c(F)c(Cl)c1)C(=O)NC1(c2ccccn2)CC1,cell-free assay,competition with immobilised ligand,1 µM,100%
